The test system of test [1] is Helicobacter pylori. The experiment in a line: The lowest drug concentration that inhibited macroscopic colonial growth against Helicobacter pylori. Format: functional. In a few lines:
(§1)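 Agar dilution. Strains were precultured 3 days at 37 °C on Brucella agar with 3% horse serum and 2% starch, then suspended in buffered saline to McFarland No. 1. A 10²-fold dilution was spotted by multipoint replicator onto Brucella agar with 7% lysed horse blood carrying serial 2-fold drug dilutions. Plates were incubated 3 days at 37 °C under 10% CO₂. MIC is the lowest concentration preventing macroscopic colonial growth. Mean and range come from 10 strains: 8001, 8003, 8004, 8007, 8008, 8009, 8011, 9005, FP1530 and FP1532.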

Test [2] deals with Helicobacter pylori. The experiment in a line: The lowest drug concentration that inhibited macroscopic colonial growth against Helicobacter pylori; Value ranges from 12.5-100. Format: functional. Put shortly: as §1
Test [3] relates to Helicobacter pylori. In words: Determined the lowest drug concentration that inhibited macroscopic colonial growth against Helicobacter pylori. Format: functional. Put shortly:
as §1

Test [4] is filed under the species Cavia porcellus. The experiment in a line: Inhibition of histamine stimulated chronotropic response in isolated guinea pig right atrium (1*10e-6 g/mL). Format: functional, Cardiac atrium. In a few lines:
(§2)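 Guinea pig right atrial strip, under 0.3-0.6 g initial tension in Tyrode solution at 30 °C, gassed with 95% O₂-5% CO₂; beating rate recorded by transducer. Histamine hydrochloride (1 × 10^-6 g/mL) raised rate. Test compound (1 × 10^-6 g/mL) was added 30 min after histamine washout. Percent inhibition compares histamine-induced rate increases before and 30 min after dosing.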

Test [5] has as its system Helicobacter pylori. The experiment in a line: The lowest drug concentration that inhibited macroscopic colonial growth against Helicobacter pylori; value ranges from 0.2-0.78. Format: functional. In a few lines:
as §1

Test [6] relates to Rattus norvegicus. The experiment in a line: Inhibition of histamine stimulated gastric acid secretion in lumen perfused stomach of anesthetized rats (1 mg/kg iv). Format: functional. Put shortly: (§3)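 Male Sprague-Dawley rats (~250 g), fasted 24 h, anesthetized with urethane 1.25 g/kg ip. The opened stomach was lumen-perfused with saline, and the perfusate was titrated with 25 mM NaOH by autotitrator. Inhibition of histamine-stimulated acid output was measured after 1 mg/kg iv dosing; n = 2.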

In test [7] the test system is Helicobacter pylori. The experiment in a line: microbe, parasite or virus in culture.
Another test relates to Bacteroides fragilis. The experiment in a line: Antimicrobial activity was measured against Bacteroides fragilis organism. In kind it is functional.
A further test concerns Clostridium perfringens. The experiment in a line: Antimicrobial activity was measured against Clostridium perfringens organism. In kind it is functional.
The test system of another test is Campylobacter jejuni. In words: Antimicrobial activity was measured against Campylobacter jejuni organism. In kind it is functional.
Test [8] has as its system Helicobacter pylori. In words: Antimicrobial activity was measured against Helicobacter pylori organism. Value ranges from (0.2-0.39). Format: functional. Put shortly:
as §1

The subject of test [9] is Helicobacter pylori. The experiment in a line: The lowest drug concentration that inhibited macroscopic colonial growth against Helicobacter pylori; value ranges from 0.2-0.39. In kind it is functional. Put shortly: as §1
In the next test the test system is Neisseria gonorrhoeae. In words: Antimicrobial activity was measured against Neisseria gonorrhoeae organism. Format: functional.
Another test has as its system Neisseria meningitidis. The experiment in a line: Antimicrobial activity was measured against Neisseria meningitidis organism. Format: functional.
A further test deals with Clostridioides difficile. The experiment in a line: Antimicrobial activity was measured against Clostridium difficile organism. Format: functional.
Test [10] deals with Rattus norvegicus. In words: Inhibition of histamine stimulated gastric acid secretion in lumen perfused stomach of anesthetized rats. In kind it is functional. Put shortly: as §3
The species entered for test [11] is Cavia porcellus. In words: Inhibition of histamine stimulated chronotropic response in isolated guinea pig right atrium. Format: functional, Cardiac atrium. Put shortly: as §2
Test [12] relates to Helicobacter pylori. The experiment in a line: The lowest drug concentration that inhibited macroscopic colonial growth against Helicobacter pylori; value ranges from 6.25-25. Format: functional. In a few lines: as §1
Test [13] relates to Helicobacter pylori. In words: The lowest drug concentration that inhibited macroscopic colonial growth against Helicobacter pylori;value ranges from 6.25-50. Format: functional. Put shortly: as §1
The subject of test [14] is Helicobacter pylori. The experiment in a line: The lowest drug concentration that inhibited macroscopic colonial growth against Helicobacter pylori; Value ranges from 6.25-50. In kind it is functional. Put shortly: as §1
The species entered for test [15] is Cavia porcellus. In words: Inhibition of histamine stimulated chronotropic response in isolated guinea pig right atrium (1x 10e-6 g/mL). Format: functional, Cardiac atrium. Put shortly: as §2
For test [16], the system named is Rattus norvegicus. The experiment in a line: Inhibition of histamine stimulated gastric acid secretion in lumen perfused stomach of anesthetized rat (1 mg/kg iv). Format: functional. Put shortly:
as §3

Test [17] concerns Helicobacter pylori. In words: The lowest drug concentration that inhibited macroscopic colonial growth against Helicobacter pylori; value ranges from 0.39-0.78. Format: functional. In a few lines: as §1
Test [18] relates to Helicobacter pylori. The experiment in a line: The lowest drug concentration that inhibited macroscopic colonial growth against Helicobacter pylori; value ranges from 0.78-6.25. Format: functional. Put shortly:
as §1

Test [19] deals with Helicobacter pylori. In words: The lowest drug concentration that inhibited macroscopic colonial growth against Helicobacter pylori; value ranges from 1.56-3.13. Format: functional. In a few lines:
as §1

≈ marks a conversion by molar mass, not a printed value.

MIC and Inhibition data for 19 compounds are collected here from ChEMBL document CHEMBL1133633, “Anti-Helicobacter pylori agents. 4. 2-(Substituted guanidino)-4-phenylthiazoles and some structurally rigid derivatives” (2000).

`C/N=C(\N)Nc1nc(-c2cccc(CNC(C)=O)c2)cs1` yielded an MIC against Helicobacter pylori [1] of 14.4 µg/mL (≈ 47.5 µM).

`CC(=O)Nc1ccc2c(c1)-c1nc(N=C(N)N)sc1CS2`: the MIC in the test on Helicobacter pylori [1] is above 100 µg/mL.

Turning to `CC(=O)NCc1ccc2c(c1)-c1nc(N=C(N)N)sc1CCO2`, in the test with Helicobacter pylori [2], the MIC turned out to be 50 µg/mL (≈ 151 µM).

As for `CC/N=C(\N)Nc1nc(-c2cccc(CNC(C)=O)c2)cs1`, the MIC with Helicobacter pylori [1] is 3.6 µg/mL (≈ 11.3 µM).

For the compound `CC[C@H]1OC(=O)[C@H](C)[C@@H](O[C@H]2C[C@@](C)(OC)[C@@H](O)[C@H](C)O2)[C@H](C)[C@@H](O[C@@H]2O[C@H](C)C[C@H](N(C)C)[C@H]2O)[C@](C)(OC)C[C@@H](C)C(=O)[C@H](C)[C@@H](O)[C@]1(C)O` [CLARITHROMYCIN], the MIC against Helicobacter pylori [3] amounted to 0.057 µg/mL (≈ 0.0762 µM).

In the case of `CC(=O)NCc1cccc(-c2csc(NC(=N)Nc3ccccc3)n2)c1`, the Inhibition in the test filed under Cavia porcellus [4] amounted to 23%; in the test on Rattus norvegicus [6] it was 24%. The MIC against Helicobacter pylori [5] was 0.52 µg/mL (≈ 1.42 µM).

In the case of `CN/C(=N\CCSCc1nc[nH]c1C)NC#N` [CIMETIDINE], the Inhibition in the test listed under Cavia porcellus [4] is on record as 43%; with Rattus norvegicus [6], 53%. This compound also showed an MIC in the test with Helicobacter pylori [7] of 1130 µg/mL (≈ 4480 µM).

In the case of `COCC/N=C(\N)Nc1nc(-c2cccc(CNC(C)=O)c2)cs1`, the MIC was above 100 µg/mL against Bacteroides fragilis; above 100 µg/mL in the test with Clostridium perfringens; above 100 µg/mL against Campylobacter jejuni; 0.32 µg/mL (≈ 0.921 µM) against Helicobacter pylori [8]; 0.32 µg/mL (≈ 0.921 µM) in the test with Helicobacter pylori [9]; above 100 µg/mL with Neisseria gonorrhoeae. Further, the MIC in the test with Neisseria meningitidis and in the test on Clostridioides difficile was above 100 µg/mL throughout. The Inhibition in the test listed under Cavia porcellus [4] amounted to 83%; in the test on Rattus norvegicus [6] it was 87%.

In the test with Helicobacter pylori [1], `CC(=O)NCc1ccc(-c2csc(N=C(N)N)n2)cc1` gave an MIC above 100 µg/mL.

On to `CNC(=C[N+](=O)[O-])NCCSCc1ccc(CN(C)C)o1` [RANITIDINE], for which the Inhibition is given as 72% with Rattus norvegicus [10] and 44% in the test filed under Cavia porcellus [11]. This compound also returned an MIC against Helicobacter pylori [3] above 1600 µg/mL.

Take `CC(=O)NCc1cccc(-c2csc(NC(=N)NCCC#N)n2)c1`: the MIC in the test with Helicobacter pylori [12] was 19.3 µg/mL (≈ 56.4 µM).

In turn, `CC(=O)NCc1cccc(-c2csc(NC(=N)NCCc3c[nH]cn3)n2)c1` showed an MIC in the test with Helicobacter pylori [13] of 27 µg/mL (≈ 70.4 µM).

`CC(=O)NCc1cccc(-c2csc(NC(=N)NCCO)n2)c1` registered an MIC in the test on Helicobacter pylori [14] of 20 µg/mL (≈ 60 µM).

For the compound `COc1ccc(CC/N=C(\N)Nc2nc(-c3cccc(CNC(C)=O)c3)cs2)cc1`, the results for the Inhibition in the test filed under Cavia porcellus [4] and in the test on Rattus norvegicus [6] were 34% and 10%, respectively. The MIC in the test on Helicobacter pylori [5] is 0.32 µg/mL (≈ 0.756 µM).

For `CC(=O)NCc1cccc(-c2csc(NC(=N)NCCCc3ccccc3)n2)c1`, the Inhibition is given as 35% in the test filed under Cavia porcellus [15] and 57% with Rattus norvegicus [16]. In the test with Helicobacter pylori [5], this compound gave an MIC of 0.39 µg/mL (≈ 0.957 µM).

In the case of `CC(=O)NCc1cccc(-c2csc(NC(=N)NCCc3ccccn3)n2)c1`, the Inhibition in the test filed under Cavia porcellus [4] is 39%; with Rattus norvegicus [6] it was 14%. Also, the MIC against Helicobacter pylori [17] was 0.49 µg/mL (≈ 1.24 µM).

Take `CC(=O)NCc1cccc(-c2csc(NC(=N)NCCOCc3ccccc3)n2)c1`: in the test on Helicobacter pylori [18], the MIC was determined as 2.5 µg/mL (≈ 5.9 µM).

For `CC(=O)NCc1cccc(-c2csc(NC(=N)NCCC(c3ccccc3)c3ccccc3)n2)c1`, in the test on Helicobacter pylori [19], the MIC worked out at 2.5 µg/mL (≈ 5.17 µM).

As for `CCCC/N=C(\N)Nc1nc2c(s1)CSc1ccc(CNC(C)=O)cc1-2`, the MIC in the test with Helicobacter pylori [14] stood at 22 µg/mL (≈ 56.5 µM).
